Experimental data reported in ChEMBL document CHEMBL1124990, “Propenyl carboxamide derivatives as antagonists of platelet activating factor” (J Med Chem, 1990).

Experiments:
Type in all cases: functional
Cavia porcellus [1] = experiment: In vivo inhibition of the platelet activating factor-induced bronchoconstriction at dose 1.0 mg/kg administered intravenous in guinea pig
Outline: (§1)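 Male Hartley guinea pigs (400–600 g), urethane-anesthetized (2 g/kg ip), jugular cannula; propranolol given 5 min before PAF; succinylcholine (1.2 mg/kg iv) then ventilation at 40 breaths/min, 4.0 cm³ stroke. Drug or vehicle iv 1 min before PAF 1 μg/kg iv. Tracheal pressure change averaged over four control and four treated animals, expressed as % inhibition; screen at 1 mg/kg.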

Cavia porcellus [2] = experiment: In vivo inhibition of the platelet activating factor-induced bronchoconstriction after 2 hr at dose 50 mg/kg administered perorally in guinea pig; conditions: route oral
Outline: (§2)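 Oral dosing of 50 mg/kg, either 2 h or 6 h before iv PAF challenge (1 μg/kg), in urethane-anesthetized male Hartley guinea pigs (400–600 g). Animals were propranolol-pretreated, paralysed with succinylcholine and ventilated. Tracheal pressure change averaged over four vehicle and four drug-treated animals and reported as % inhibition.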

Cavia porcellus [3] = experiment: Dose that caused significant inhibition of the platelet activating factor-induced bronchoconstriction in guinea pig after intravenous administration; conditions: read-out: ID50 (the source's name); outline: as §1
Cavia porcellus [4] = experiment: In vivo inhibition of the platelet activating factor-induced bronchoconstriction after 6 hr at dose 50 mg/kg administered perorally in guinea pig; conditions: route oral; outline: as §2
Cavia porcellus [5] = experiment: Dose that caused significant inhibition of the platelet activating factor-induced bronchoconstriction in guinea pig after peroral administration; conditions: po, read-out: ID50 (the source's name)
Outline: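 Male Hartley guinea pigs (400–600 g), urethane-anesthetized (2 g/kg ip), jugular cannula, propranolol pretreatment, succinylcholine paralysis and ventilation. Compound or vehicle given orally 2 h before iv PAF challenge (1 μg/kg). Tracheal pressure rise averaged over four control and four dosed animals, giving % inhibition.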

| SMILES | inhibition in vivo at 1 mg/kg (Cavia porcellus [1]) [%] | inhibition in vivo at 50 mg/kg (Cavia porcellus [2]) [%] | ED50 (Cavia porcellus [3]) [mg/kg] | inhibition in vivo at 50 mg/kg (Cavia porcellus [4]) [%] | ED50 (Cavia porcellus [5]) [mg/kg] |
| --- | --- | --- | --- | --- | --- |
| COc1ccc(C2=C(/C=C/C(=O)N[C@@H](C)CCCc3cccnc3)CCc3cc(OC)ccc32)cc1 | 95 | 75 | 0.15 | 1 | 17 |
| CCCCC/C(=C\C=C\C(=O)N[C@@H](C)CCCc1cccnc1)c1ccc(OC)cc1 | 99 | 100 | 0.05 | 71 | 4.1 |
| CCCCc1c(/C=C/C(=O)N[C@@H](C)CCCc2cccnc2)ccc2cc(OC)ccc12 | 95 | 92 | 0.45 | 71 | 4.2 |
| COc1ccc(-c2c(/C=C/C(=O)N[C@@H](C)CCCc3cccnc3)ccc3cc(OC)ccc23)cc1 | 92 | 79 | 0.18 | 55 | 12 |
| CCCCc1c(/C=C/C(=O)N[C@@H](C)CCCc2cccnc2)ccc2c(OC)cccc12 | 50 | 4 | 1 |  |  |
| CCCCc1c(/C=C/C(=O)N[C@@H](C)CCCc2cccnc2)cc(OC)c2ccccc12 | 90 | 95 | 0.11 | 52 | 2.8 |
| CCCCCc1c(/C=C/C(=O)N[C@@H](C)CCCc2cccnc2)oc2cc(OC)ccc12 | 89 | 0 | 0.06 |  |  |
| CCCCCc1c(/C=C/C(=O)N[C@@H](CC)CCCc2cccnc2)n(C)c2cc(OC)ccc12 | 98 | 99 | 0.07 | 96 | 3 |
| CCCCc1c(/C=C/C(=O)N[C@@H](C)CCCc2cccnc2)ccc2ccc(OC)cc12 | 0 |  |  |  |  |
| CCCCCC1=C(/C=C/C(=O)N[C@@H](C)CCCc2cccnc2)Cc2cc(OC)ccc21 | 96 | 0 | 0.05 |  |  |
| CCCCCc1c(/C=C/C(=O)N[C@@H](C)CCCc2cccnc2)sc2cc(OC)ccc12 | 98 | 97 | 0.11 | 97 | 5.4 |
| CCCCc1c(/C=C/C(=O)N[C@@H](C)CCCc2cccnc2)cc(OC)c2ccc(OC)cc12 | 80 | 16 | 0.44 |  |  |
| CCCCC1=C(/C=C/C(=O)N[C@@H](C)CCCc2cccnc2)CCc2cc(OC)ccc21 | 94 | 50 | 0.46 |  | 50 |
